ChEMBL document CHEMBL3232989, “First identification of boronic species as novel potential inhibitors of the Staphylococcus aureus NorA efflux pump” (J Med Chem, 2014)
In brackets after ≈: the same amount, converted by molar mass.

Columns and labels:
[1] = target: T1, Quinolone resistance protein NorA (Staphylococcus aureus) (UniProt P0A0J7); assay: Inhibition of NorA in fluoroquinolone-resistant Staphylococcus aureus 1199B assessed as potentiation of 4 ug/ml of ciprofloxacin MIC at 100 ug/ml after 24 hrs by microdilution method
T1 sequence (whole entry): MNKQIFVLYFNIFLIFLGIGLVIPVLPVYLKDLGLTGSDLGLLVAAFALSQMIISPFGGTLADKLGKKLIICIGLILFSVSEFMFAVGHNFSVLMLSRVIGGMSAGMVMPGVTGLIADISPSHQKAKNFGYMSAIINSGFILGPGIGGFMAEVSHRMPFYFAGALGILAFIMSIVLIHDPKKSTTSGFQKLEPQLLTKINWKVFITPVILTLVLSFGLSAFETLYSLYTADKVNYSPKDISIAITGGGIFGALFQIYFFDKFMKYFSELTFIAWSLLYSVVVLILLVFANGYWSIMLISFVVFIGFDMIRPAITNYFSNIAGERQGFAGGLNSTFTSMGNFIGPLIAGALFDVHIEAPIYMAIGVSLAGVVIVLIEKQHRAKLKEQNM
Method in brief: (§1)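 Combination with ciprofloxacin 4 μg/mL (MIC/4) against SA-1199B in MH broth microdilution, 10^6 CFU/mL, 24 h at 37 °C, read at 620 nm and visually. Compounds are first screened at 100 μg/mL; actives are 2-fold serially diluted. MMC4 is the lowest inhibitor concentration giving antibacterial activity with subinhibitory ciprofloxacin. Duplicates.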

[2] = system: Staphylococcus aureus; assay: Toxicity in Staphylococcus aureus ATCC 25923 at 100 ug/ml after 24 hrs by microdilution method; type: organism-based
Method in brief: (§2)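 Single-point screen at 100 μg/mL of compound alone in MH broth microdilution, 10^6 CFU/mL, 24 h at 37 °C. Growth is read at 620 nm and visually, giving percent growth inhibition. Compounds inhibiting more than 90% then go to MIC determination. Duplicates.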

[3] = target: T1, Quinolone resistance protein NorA (Staphylococcus aureus); assay: Inhibition of NorA in fluoroquinolone-resistant Staphylococcus aureus 1199B assessed as potentiation of 4 ug/ml of ciprofloxacin MIC at 1 ug/ml after 24 hrs by microdilution method; method in brief: as §1
[4] = Cytotoxicity against human KB cells assessed growth inhibition at 10 uM after 72 hrs by MTS assay; type: cell-based; conditions: read-out: GI
Method in brief: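 KB cells (from NCI) grown in DMEM with 10% FCS, penicillin-streptomycin, fungizone and glutamine, 37 °C, 5% CO2; compounds in DMSO added 24 h after plating (1% DMSO final, controls same). 72 h exposure, then MTS 3 h at 37 °C, absorbance at 490 nm; inhibition = (1 − OD490 treated/OD490 control)×100, triplicate experiments.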

[5] = system: Staphylococcus aureus; assay: Toxicity in fluoroquinolone-resistant Staphylococcus aureus 1199B expressing NorA at 100 ug/ml after 24 hrs by microdilution method; type: organism-based; method in brief: as §2
[6] = system: Staphylococcus aureus; assay: Toxicity in Staphylococcus aureus ATCC 25923 after 24 hrs by microdilution method; type: organism-based
Method in brief: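 Mueller–Hinton broth microdilution; inoculum from frozen culture grown 18 h at 37 °C, 10^6 CFU/mL per well. Compounds (10 mg/mL DMSO stock) in 2-fold serial dilutions, highest 128 mg/L, first screened at 100 μg/mL. MIC = complete growth inhibition after 24 h at 37 °C, read at 620 nm and visually; duplicate; ampicillin control.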

[7] = system: Staphylococcus aureus; assay: Antibacterial activity against Staphylococcus aureus ATCC 25923 after 24 hrs by microdilution method; type: functional; conditions: ATCC 25923, 24 h
Method in brief: (§3)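 Broth microdilution in Mueller–Hinton broth, 10^6 CFU/mL per well from an 18 h 37 °C culture. Compounds come from 10 mg/mL DMSO stocks as 2-fold serial dilutions, top 128 mg/L. Plates run 24 h at 37 °C and are read at 620 nm and visually. MIC is the lowest concentration with complete growth inhibition. Duplicates; 2-fold variance accepted.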

[8] = system: Staphylococcus aureus; assay: Toxicity in fluoroquinolone-resistant Staphylococcus aureus 1199B expressing NorA after 24 hrs by microdilution method; type: organism-based; conditions: in vitro; method in brief: as §3
[9] = system: Staphylococcus aureus subsp. aureus RN4220; assay: Inhibition of MsrA in macrolide-resistant Staphylococcus aureus RN4220 harboring pUL5054 assessed as potentiation of 4 ug/ml of […] erythromycin MIC after 24 hrs by microdilution method (reference value: […] ug/ml)

Compound | Activity [1] | growth inhibition (GI) [2] | fold change (FC) [3] | inhibition at 72 h, 10 µM [4] | growth inhibition (GI) [5] | MIC [6] | MIC [7] | MIC [8] | Activity [9]
OB(O)c1ccc(OCc2ccccc2)nc1 | 1 µg/mL | < 90% | 4 | 2% | < 90% | >= 64 ug ml-1 |  |  | 
OB(O)c1cnc2ccccc2c1 | 4 µg/mL | < 90% |  | 0% | < 90% | >= 64 ug ml-1 |  |  | 
CC1(C)S[C@@H]2[C@H](NC(=O)[C@H](N)c3ccccc3)C(=O)N2[C@H]1C(=O)O [AMPICILLIN] |  |  |  |  |  | >= 64 ug ml-1 | 0.25 µg/mL (≈ 0.715 µM) |  | 
COc1ccc(B(O)O)cn1 | 4 µg/mL | < 90% |  | 0% | < 90% | >= 64 ug ml-1 |  |  | 
OB(O)c1cc(Cl)cnc1Cl | 16 µg/mL | < 90% |  |  |  | >= 64 ug ml-1 |  | > 128 µg/mL | 
OB(O)c1cccnc1F | 8 µg/mL | < 90% |  | 4% | < 90% | >= 64 ug ml-1 |  |  | 
O=C(O)c1cn(C2CC2)c2cc(N3CCNCC3)c(F)cc2c1=O [CIPROFLOXACIN] |  |  |  |  |  | >= 64 ug ml-1 | 0.5 µg/mL (≈ 1.51 µM) |  | 
Cn1nccc1B1OC(C)(C)C(C)(C)O1 | 8 µg/mL | < 90% |  | 0% | < 90% | >= 64 ug ml-1 |  |  | 
OB(O)c1ccc(Oc2cncc(Cl)c2)nc1 | 8 µg/mL | < 90% |  | 0% | < 90% | >= 64 ug ml-1 |  |  | 
OB(O)c1ccccc1Oc1ccccc1 | 32 µg/mL |  |  | 10% |  |  |  | 32 µg/mL (≈ 150 µM) | 32 µg/mL
CC(C)(O)C(C)(C)OB(OC(C)(C)C(C)(C)O)c1ccnc(F)c1 | 2 µg/mL | < 90% |  | 0% | < 90% | >= 64 ug ml-1 |  |  | 
OB(O)c1ccsc1 | 8 µg/mL | < 90% |  | 0% | < 90% | >= 64 ug ml-1 |  |  | 
OB(O)c1ccc(Cl)cc1 | 1 µg/mL |  |  | 0% |  |  |  | 64 µg/mL (≈ 409 µM) | 
O=Cc1ccccc1Br | > 128 µg/mL |  |  |  |  | >= 64 ug ml-1 |  | > 128 µg/mL | 
O=Cc1ccccc1 [BENZALDEHYDE] | > 128 µg/mL |  |  |  |  | >= 64 ug ml-1 |  | > 128 µg/mL | 
O=Cc1ccc2ccccc2c1 [2-NAPHTHALDEHYDE] | 64 µg/mL |  |  |  |  | >= 64 ug ml-1 |  | > 128 µg/mL | 
O=C(O)c1ccccc1Cl | 64 µg/mL |  |  |  |  | >= 64 ug ml-1 |  | 128 µg/mL (≈ 818 µM) | 
Cc1cc(C(=O)O)cnc1Cl | > 128 µg/mL |  |  |  |  | >= 64 ug ml-1 |  | > 128 µg/mL | 
Cc1cccc(C(=O)O)c1Cl | > 128 µg/mL |  |  |  |  | >= 64 ug ml-1 |  | > 128 µg/mL | 
O=C(O)c1ccccc1Br | > 128 µg/mL |  |  |  |  | >= 64 ug ml-1 |  | > 128 µg/mL | 
OB(O)c1cc(Br)cnc1F | 128 µg/mL | < 90% |  |  |  | >= 64 ug ml-1 |  | > 128 µg/mL | 
O=Cc1ccc(B(O)O)cc1C(F)(F)F | 16 µg/mL |  |  | 100% |  | >= 64 ug ml-1 |  | 32 µg/mL (≈ 147 µM) | 32 µg/mL

Compound | Activity [1] | growth inhibition (GI) [2] | fold change (FC) [3] | inhibition at 72 h, 10 µM [4] | growth inhibition (GI) [5] | MIC [6] | MIC [7] | MIC [8] | Activity [9]
CC(C)(O)C(C)(C)OB(OC(C)(C)C(C)(C)O)c1cc(Cl)cnc1Cl | > 128 µg/mL | < 90% |  |  |  | >= 64 ug ml-1 |  | 128 µg/mL (≈ 326 µM) | 
Cc1c(B(O)O)ccc2ccccc12 | 8 µg/mL | < 90% |  | 0% | < 90% | >= 64 ug ml-1 |  |  | 
CCOc1ccc(B(O)O)cn1 | 4 µg/mL | < 90% |  | 0% | < 90% | >= 64 ug ml-1 |  |  | 
CC(=O)n1ncc2c(B3OC(C)(C)C(C)(C)O3)cccc21 | 8 µg/mL | < 90% |  | 0% | < 90% | >= 64 ug ml-1 |  |  | 
OB(O)c1ccc(Br)nc1 | 8 µg/mL | < 90% |  | 1% | < 90% | >= 64 ug ml-1 |  |  | 
CSc1ccc(B(O)O)cn1 | 8 µg/mL | < 90% |  | 0% | < 90% | >= 64 ug ml-1 |  |  | 
Cc1cc(B(O)O)ccc1Cl | 2 µg/mL |  |  | 0% |  |  |  | > 128 µg/mL | 
OB(O)c1ccc(Br)cc1 | 2 µg/mL |  |  | 0% |  |  |  | > 128 µg/mL | 
Cc1cc(B(O)O)cnc1Cl | 4 µg/mL | < 90% |  | 0% |  | >= 64 ug ml-1 |  | > 128 µg/mL | 
Oc1ccc(Br)nc1 | > 128 µg/mL |  |  |  |  | >= 64 ug ml-1 |  | > 128 µg/mL | 
OB(O)c1ccc(Cl)nc1 | 8 µg/mL | < 90% |  | 1% | < 90% | >= 64 ug ml-1 |  |  | 
OB(O)c1ccc(OCc2ccccc2)cc1 | 0.5 µg/mL |  |  | 6% |  |  |  | > 128 µg/mL | 
Oc1ccc2ccccc2c1 [BETANAPHTHOL] | 64 µg/mL |  |  |  |  | >= 64 ug ml-1 |  | > 128 µg/mL | 
CC(C)(O)C(C)(C)OB(OC(C)(C)C(C)(C)O)c1cc(Br)cnc1F | 64 µg/mL | < 90% |  |  |  | >= 64 ug ml-1 |  | 128 µg/mL (≈ 305 µM) | 
CC(C)(O)C(C)(C)OB(OC(C)(C)C(C)(C)O)c1ccc(Br)nc1 | 8 µg/mL | < 90% |  | 0% | < 90% | >= 64 ug ml-1 |  |  | 
OB(O)c1ccc2ccccc2c1 | 4 µg/mL |  |  | 3% |  |  |  | > 128 µg/mL | 
O=Cc1ccc(B(O)O)cc1Cl | 4 µg/mL |  |  | 100% |  | >= 64 ug ml-1 |  | 32 µg/mL (≈ 174 µM) | 32 µg/mL
O=Cc1ccc(OCc2ccccc2)nc1 | 32 µg/mL |  |  |  |  | >= 64 ug ml-1 |  | > 128 µg/mL | 
OB(O)c1ccc(Oc2ccc(Cl)nc2)nc1 | 4 µg/mL | < 90% |  | 0% | < 90% | >= 64 ug ml-1 |  |  | 
Oc1ccccc1Br | 128 µg/mL |  |  |  |  | >= 64 ug ml-1 |  | > 128 µg/mL | 
CC(=O)OCc1ccc(B(OC(C)(C)C(C)(C)O)OC(C)(C)C(C)(C)O)cc1 | 4 µg/mL | < 90% |  | 6% | < 90% | >= 64 ug ml-1 |  |  | 
Cc1cccc(O)c1Cl | 64 µg/mL |  |  |  |  | >= 64 ug ml-1 |  | > 128 µg/mL | 
